Experimental data reported in ChEMBL document CHEMBL1687687, “Identification of a New Series of STAT3 Inhibitors by Virtual Screening” (ACS Med Chem Lett, 2010).
The source made the active and inactive calls. No cut-off for these calls is given here.

What was measured:
[1] = target: T1, Signal transducer and activator of transcription 3 (Homo sapiens, UniProt P40763); assay: Inhibition of STAT3 transcriptional activity in human HeLa cells by luciferase reporter gene assay; format: cell-based
How it was run: (§1)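 STAT3-dependent luciferase reporter gene assay in HeLa cells. Activity is reported as percent inhibition at a single 100 μM concentration, or as an IC50.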

[2] = target: T1, Signal transducer and activator of transcription 3; assay: Inhibition of STAT3 transcriptional activity in human HeLa cells at 100 uM by luciferase reporter gene assay; format: cell-based; how it was run: as §1
[3] = target: T1, Signal transducer and activator of transcription 3; assay: Inhibition of STAT3 dimerization transfected in HEK293 cells at 50 uM after 24 hrs followed by 1 hr stimulation with 50 ng/ml IL-6 by FRET assay; format: cell-based
How it was run: (§2)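 Cell-based FRET dimerization read-out in HEK293 cells co-expressing STAT3-CFP and STAT3-YFP. Cells were pretreated with compound before IL-6 stimulation, and the FRET signal from the STAT3–STAT3 interaction was measured. Values are given as percent inhibition of the signal.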

[4] = target: T1, Signal transducer and activator of transcription 3; assay: Inhibition of STAT3 dimerization transfected in HEK293 cells at 100 uM after 24 hrs followed by 1 hr stimulation with 50 ng/ml IL-6 by FRET assay; format: cell-based; settings: 10 uM, in the assay text read “at 10 uM” for “at 100 uM”; how it was run: as §2
[5] = target: T1, Signal transducer and activator of transcription 3; assay: Inhibition of STAT3 DNA binding activity in IL-6 stimulated human MDA-MB-468 cells at 50 uM by transcription factor ELISA; format: cell-based
[6] = target: T2, Signal transducer and activator of transcription 5B (Homo sapiens) (UniProt P51692); assay: Inhibition of STAT5b DNA binding activity in IL-6 stimulated human MDA-MB-468 cells at 50 uM by transcription factor ELISA; format: cell-based
T2 sequence (whole entry): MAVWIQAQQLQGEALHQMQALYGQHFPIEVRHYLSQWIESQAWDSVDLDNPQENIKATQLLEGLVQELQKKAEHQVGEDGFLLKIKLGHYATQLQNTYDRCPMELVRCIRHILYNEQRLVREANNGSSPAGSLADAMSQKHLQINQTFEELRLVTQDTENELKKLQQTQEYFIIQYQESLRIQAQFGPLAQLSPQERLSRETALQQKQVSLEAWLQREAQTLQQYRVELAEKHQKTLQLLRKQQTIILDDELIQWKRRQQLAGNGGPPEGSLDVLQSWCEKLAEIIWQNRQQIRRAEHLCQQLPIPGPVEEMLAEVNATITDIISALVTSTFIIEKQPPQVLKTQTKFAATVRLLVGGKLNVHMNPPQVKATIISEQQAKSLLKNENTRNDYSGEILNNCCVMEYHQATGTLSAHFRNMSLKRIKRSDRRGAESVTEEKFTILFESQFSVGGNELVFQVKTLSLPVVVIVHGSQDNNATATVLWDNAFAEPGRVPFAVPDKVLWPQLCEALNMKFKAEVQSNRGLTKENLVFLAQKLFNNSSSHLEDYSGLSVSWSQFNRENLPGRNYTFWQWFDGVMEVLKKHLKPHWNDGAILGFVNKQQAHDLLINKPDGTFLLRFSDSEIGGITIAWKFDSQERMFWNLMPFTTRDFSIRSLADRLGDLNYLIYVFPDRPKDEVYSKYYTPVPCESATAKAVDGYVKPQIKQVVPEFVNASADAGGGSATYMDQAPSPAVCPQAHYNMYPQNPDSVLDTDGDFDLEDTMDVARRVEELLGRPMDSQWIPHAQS

[7] = target: T1, Signal transducer and activator of transcription 3; assay: Inhibition of STAT3 in human MDA-MB-468 cells assessed as reduction in c-myc expression at 20 uM by Western blotting; format: cell-based
How it was run: (§3)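 MDA-MB-468 breast cancer cells were treated with compound at a series of concentrations. Cell lysates were analysed by Western blotting for c-myc, cyclin D1 and survivin, with STAT3 Tyr705 phosphorylation probed alongside.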

[8] = target: T1, Signal transducer and activator of transcription 3; assay: Inhibition of STAT3 in human MDA-MB-468 cells assessed as reduction in cyclin D1 expression at 10 uM by Western blotting; format: cell-based; how it was run: as §3
[9] = Plasma concentration in CD1(ICR) mouse at 160 mg/kg, po after 8 hrs by LC-MS analysis; format: ADME, organism-based; design: dose 160 mg/kg, route oral
[10] = target: T3, Signal transducer and activator of transcription 1-alpha/beta (Homo sapiens) (UniProt P42224); assay: Inhibition of STAT1 DNA binding activity in IL-6 stimulated human MDA-MB-468 cells at 50 uM by transcription factor ELISA; format: cell-based
T3 sequence (whole entry): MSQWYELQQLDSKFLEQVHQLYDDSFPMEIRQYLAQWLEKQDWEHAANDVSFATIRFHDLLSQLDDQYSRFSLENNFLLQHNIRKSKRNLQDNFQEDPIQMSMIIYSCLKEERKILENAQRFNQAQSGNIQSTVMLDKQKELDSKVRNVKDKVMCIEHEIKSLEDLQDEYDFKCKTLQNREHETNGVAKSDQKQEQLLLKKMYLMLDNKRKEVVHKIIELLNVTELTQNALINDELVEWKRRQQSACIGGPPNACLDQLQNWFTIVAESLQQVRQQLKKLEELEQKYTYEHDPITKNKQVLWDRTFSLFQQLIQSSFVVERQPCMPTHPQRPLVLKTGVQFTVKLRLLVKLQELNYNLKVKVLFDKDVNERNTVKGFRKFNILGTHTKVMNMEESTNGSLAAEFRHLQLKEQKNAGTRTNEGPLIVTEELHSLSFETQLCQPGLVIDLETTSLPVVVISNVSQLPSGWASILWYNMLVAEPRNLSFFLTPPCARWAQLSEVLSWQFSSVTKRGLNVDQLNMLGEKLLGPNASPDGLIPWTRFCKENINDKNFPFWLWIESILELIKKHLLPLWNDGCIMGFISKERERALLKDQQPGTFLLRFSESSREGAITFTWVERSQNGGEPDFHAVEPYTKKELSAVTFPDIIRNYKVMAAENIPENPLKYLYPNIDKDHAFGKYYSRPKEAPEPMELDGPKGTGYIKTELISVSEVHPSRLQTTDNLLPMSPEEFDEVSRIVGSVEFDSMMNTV

[11] = target: T1, Signal transducer and activator of transcription 3; assay: Inhibition of STAT3 in human MDA-MB-468 cells assessed as reduction in survivin expression at 10 uM by Western blotting; format: cell-based; how it was run: as §3
[12] = target: T1, Signal transducer and activator of transcription 3; assay: Inhibition of STAT3 in human MDA-MB-468 cells assessed as reduction in c-myc expression at 50 uM by Western blotting; format: cell-based; how it was run: as §3
Mus musculus [13] = organism: Mus musculus; assay: Toxicity in BALB/cA-v/v nude mouse assessed as increase in body weight relative to control; format: organism-based; settings: in vivo
How it was run: (§4)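 Human SCC-3 lymphoma cells implanted subcutaneously in nude mice. Compound given by oral gavage at 160 mg/kg once daily for 4 days. Tumour growth was assessed on day 4 against untreated controls, with significance taken at p < 0.05. Body weight and signs of toxicity were monitored over the same period.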

Mus musculus [14] = organism: Mus musculus; assay: Toxicity in BALB/cA-v/v nude mouse assessed as mortality; format: organism-based; settings: in vivo
SCC-3 = assay: Antitumor activity against human SCC-3 cells xenografted in BALB/cA-v/v nude mouse assessed as decrease in tumor volume at 160 mg/kg, po QD for 4 days measured on 4th day relative to control; format: functional; design: scale not given: the % may be the effect or the level left; how it was run: as §4
MDA-MB-453 = assay: Induction of apoptosis in human MDA-MB-453 cells assessed as increase in caspase3/7 activity at 1-100 uM by fluorescence assay; format: functional, cell-based
[15] = target: T1, Signal transducer and activator of transcription 3; assay: Inhibition of STAT3 in human MDA-MB-468 cells assessed as reduction in cyclin D1 expression at 20 uM by Western blotting; format: cell-based; how it was run: as §3
[16] = target: T4, Signal transducer and activator of transcription 5A (Homo sapiens) (UniProt P42229); assay: Inhibition of STAT5a DNA binding activity in IL-6 stimulated human MDA-MB-468 cells at 50 uM by transcription factor ELISA; format: cell-based
T4 sequence (whole entry): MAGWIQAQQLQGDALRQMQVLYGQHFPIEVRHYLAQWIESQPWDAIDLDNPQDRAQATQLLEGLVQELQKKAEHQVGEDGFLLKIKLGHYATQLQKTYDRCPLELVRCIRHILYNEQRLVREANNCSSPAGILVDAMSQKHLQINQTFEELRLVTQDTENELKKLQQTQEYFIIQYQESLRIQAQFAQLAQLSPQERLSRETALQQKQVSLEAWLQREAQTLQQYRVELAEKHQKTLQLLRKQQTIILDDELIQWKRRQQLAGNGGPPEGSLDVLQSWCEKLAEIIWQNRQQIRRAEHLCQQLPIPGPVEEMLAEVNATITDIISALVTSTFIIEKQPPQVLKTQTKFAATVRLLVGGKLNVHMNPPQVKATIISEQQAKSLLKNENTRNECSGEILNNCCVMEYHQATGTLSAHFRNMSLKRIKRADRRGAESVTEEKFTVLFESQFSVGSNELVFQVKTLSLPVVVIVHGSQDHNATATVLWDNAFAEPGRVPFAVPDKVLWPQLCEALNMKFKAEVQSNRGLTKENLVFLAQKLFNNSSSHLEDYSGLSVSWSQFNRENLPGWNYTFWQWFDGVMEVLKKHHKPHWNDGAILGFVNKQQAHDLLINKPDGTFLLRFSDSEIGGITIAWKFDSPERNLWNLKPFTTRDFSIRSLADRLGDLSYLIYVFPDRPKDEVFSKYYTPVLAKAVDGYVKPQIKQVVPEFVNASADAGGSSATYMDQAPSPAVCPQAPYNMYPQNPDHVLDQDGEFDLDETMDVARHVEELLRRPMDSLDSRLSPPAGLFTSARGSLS

[17] = target: T1, Signal transducer and activator of transcription 3; assay: Inhibition of STAT3 in human MDA-MB-468 cells assessed as reduction in c-myc expression at 10 uM by Western blotting; format: cell-based; how it was run: as §3
MDA-MB-468 = assay: Induction of apoptosis in human MDA-MB-468 cells assessed as increase in caspase3/7 activity at 1-100 uM by fluorescence assay; format: functional, cell-based
[18] = target: T1, Signal transducer and activator of transcription 3; assay: Inhibition of STAT3 in human MDA-MB-468 cells assessed as reduction in survivin expression at 20 uM by Western blotting; format: cell-based; how it was run: as §3
[19] = target: T1, Signal transducer and activator of transcription 3; assay: Inhibition of STAT3 in human MDA-MB-468 cells assessed as reduction in cyclin D1 expression at 50 uM by Western blotting; format: cell-based; how it was run: as §3
[20] = target: T1, Signal transducer and activator of transcription 3; assay: Inhibition of STAT3 in IL-6 stimulated human MDA-MB-468 cells assessed as reduction in amplification of c-myc promoter by CHIP assay; format: cell-based
How it was run: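 Chromatin immunoprecipitation in compound-treated MDA-MB-468 breast cancer cells. STAT3 occupancy of the c-myc promoter was judged by amplification of the c-myc promoter from the immunoprecipitate.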

[21] = target: T1, Signal transducer and activator of transcription 3; assay: Inhibition of STAT3 in human MDA-MB-468 cells assessed as reduction in survivin expression at 50 uM by Western blotting; format: cell-based; how it was run: as §3

T1 sequence (P40763 whole entry): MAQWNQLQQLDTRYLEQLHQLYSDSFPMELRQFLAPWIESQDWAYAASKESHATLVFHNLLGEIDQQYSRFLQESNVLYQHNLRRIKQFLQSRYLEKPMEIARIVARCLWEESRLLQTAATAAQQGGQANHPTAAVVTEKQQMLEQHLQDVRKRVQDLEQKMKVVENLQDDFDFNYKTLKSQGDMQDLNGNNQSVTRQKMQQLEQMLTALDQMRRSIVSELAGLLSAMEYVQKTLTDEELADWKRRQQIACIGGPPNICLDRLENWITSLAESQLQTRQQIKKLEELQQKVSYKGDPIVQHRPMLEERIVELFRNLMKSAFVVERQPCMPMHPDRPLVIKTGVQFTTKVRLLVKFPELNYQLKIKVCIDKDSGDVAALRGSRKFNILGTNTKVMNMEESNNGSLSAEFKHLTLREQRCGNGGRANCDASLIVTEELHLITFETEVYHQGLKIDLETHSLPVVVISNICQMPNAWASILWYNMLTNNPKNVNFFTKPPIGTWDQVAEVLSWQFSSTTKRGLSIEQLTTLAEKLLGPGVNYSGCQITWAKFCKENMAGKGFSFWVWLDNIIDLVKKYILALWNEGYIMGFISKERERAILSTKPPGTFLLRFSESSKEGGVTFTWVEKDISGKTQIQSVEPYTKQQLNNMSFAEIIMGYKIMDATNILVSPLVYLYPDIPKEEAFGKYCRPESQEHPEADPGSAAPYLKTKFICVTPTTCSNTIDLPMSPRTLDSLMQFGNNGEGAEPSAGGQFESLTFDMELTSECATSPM

Compound	IC50 [1]	inhibition [2]	inhibition [3]	inhibition [4]	other results
CCc1nnc(NC(=O)c2cc(-c3ccccc3)nc3ccccc23)o1		33%			
Cc1nnc(NC(=O)c2cc(-c3ccccc3)nc3ccccc23)o1		14%			
O=C(Nc1nnc(-c2ccoc2)o1)c1cc(-c2ccccc2)nc2ccccc12	72 µM	103%	55%	8%	
O=C(Nc1nnc(-c2ccc(Cl)cc2)o1)c1cc(-c2ccccc2)nc2ccccc12	61 µM	115%			
O=C(Nc1nnc(-c2ccco2)s1)c1cc(-c2ccccc2)nc2ccccc12		26%			
O=C(Nc1nnc(-c2ccco2)o1)c1ccnc2ccccc12		-5%	-4%	-2%	
O=C(Nc1nnc(Cc2ccccc2)o1)c1cc(-c2ccccc2)nc2ccccc12	75 µM	82%	61%	25%	
O=C(Nc1nnc(-c2cccs2)o1)c1cc(-c2ccccc2)nc2ccccc12	75 µM	86%	56%	36%	
O=C(Nc1nnc(-c2ccco2)o1)c1cc(N2CCCCC2)nc2ccccc12		-7%			
CCOC(=O)c1nnc(NC(=O)c2cc(-c3ccccc3)nc3ccccc23)o1		38%			
O=C(Nc1nnc(-c2ccco2)o1)c1cc(-c2ccccc2)nc2ccccc12	74 µM	99%	62%	9%	inhibition [5]: Active; inhibition [6]: inactive; inhibition [7]: Active; inhibition [8]: Active; concentration at 8 h [9]: > 260 µM; inhibition [10]: inactive; inhibition [11]: Active; inhibition [12]: Active; Activity (Mus musculus [13]): Non-toxic; Activity (Mus musculus [14]): Non-toxic; Activity (SCC-3): 40%; Activity (MDA-MB-453): inactive; inhibition [15]: Active; inhibition [16]: inactive; inhibition [17]: Active; Activity (MDA-MB-468): Active; inhibition [18]: Active; inhibition [19]: Active; inhibition [20]: Active; inhibition [21]: Active
O=C(Nc1nnc(-c2ccco2)o1)c1cc(Cl)nc2ccccc12		43%			

The next lines start with results.

IC50 [1]	inhibition [2]	inhibition [3]	inhibition [4]	Compound	other results
66 µM	129%			O=C(Nc1nnc(-c2ccco2)o1)c1cc(-c2ccco2)nc2ccccc12	
55 µM	121%	70%	14%	O=C(Nc1nnc(-c2ccco2)o1)c1cc(-c2cccc3ccccc23)nc2ccccc12	
63 µM	91%	56%	18%	O=C(Nc1nnc(-c2ccco2)o1)c1cc(-c2cccs2)nc2ccccc12	
	5%			O=C(Nc1nnc(-c2ccco2)o1)c1cc(-c2ccccn2)nc2ccccc12	
	12%			O=C(Nc1nnc(-c2ccco2)o1)c1cc(-c2cccnc2)nc2ccccc12	
66 µM	105%	60%	43%	O=C(Nc1nnc(-c2ccccc2)o1)c1cc(-c2ccccc2)nc2ccccc12	
	5%			O=C(Nc1nnc(-c2ccccc2Cl)o1)c1cc(-c2ccccc2)nc2ccccc12	
